Measured values reported in ChEMBL document CHEMBL1143943, “Synthesis of naphtho[2,3-a]phenoxazinium chlorides: structure-activity relationships of these heterocycles and benzo[a]phenoxazinium chlorides as new antimicrobials” (2008).
Converted amounts (≈) assume the structure as drawn. Where a name gives a salt, the structure may show the parent alone.

Test system: Saccharomyces cerevisiae
Test: Antifungal activity against Saccharomyces cerevisiae W303-1B after 48 hrs by broth microdilution assay
Type: functional
Outline: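 NCCLS M27-A broth microdilution; S. cerevisiae W303-1B ([…], ade2, his3, leu2, trp1, ura3) at 0.5 · 10³ cells/mL initial density in RPMI 1640 with 0.165 M MOPS, pH 7.0, plus required amino acids; 30 °C. DMSO stocks diluted into medium. MIC read visually at 48 h as lowest concentration giving no detectable growth; triplicates, two independent experiments.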

MIC	Compound
15 µM (≈ 5.93 µg/mL)	CCCNc1cc2oc3c/c(=N/CC)c(C)cc-3nc2c2cc3ccccc3cc12
> 120 µM	C[N+](C)=c1ccc2nc3c(cc(N)c4ccccc43)oc-2c1
> 120 µM	CCCCCC/N=c1\ccc2nc3c(cc(Nc4ccccc4)c4ccccc43)oc-2c1
120 µM (≈ 41.6 µg/mL)	CC/N=c1/cc2oc3cc(NCCN)c4ccccc4c3nc-2cc1C
15 µM (≈ 8.05 µg/mL)	CC/N=c1/cc2oc3cc(NCCC(=O)NC(Cc4ccccc4)C(=O)OC)c4ccccc4c3nc-2cc1C (stereo unspecified)
15 µM (≈ 6.45 µg/mL)	CC/N=c1/cc2oc3cc(NCCCCl)c4cc5ccccc5cc4c3nc-2cc1C
30 µM (≈ 10.4 µg/mL)	CC/N=c1/cc2oc3cc(NCCO)c4ccccc4c3nc-2cc1C
120 µM (≈ 53.6 µg/mL)	CC/N=c1/cc2oc3cc(NCCC(=O)NCC(=O)OC)c4ccccc4c3nc-2cc1C
60 µM	CC[N+](CC)=c1ccc2nc3c(cc(N)c4ccccc43)oc-2c1 [NILE BLUE HYDROCHLORIDE]
15 µM (≈ 7.01 µg/mL)	CC/N=c1/cc2oc3cc(NCCCC(=O)OCC)c4cc5ccccc5cc4c3nc-2cc1C
15 µM (≈ 6.17 µg/mL)	CC/N=c1/cc2oc3cc(NCCCO)c4cc5ccccc5cc4c3nc-2cc1C
3.75 µM (≈ 1.42 µg/mL)	CC/N=c1/cc2oc3cc(NCCCCl)c4ccccc4c3nc-2cc1C
15 µM (≈ 6.05 µg/mL)	CC/N=c1/cc2oc3cc(NCCC(=O)OCC)c4ccccc4c3nc-2cc1C
> 120 µM	CC/N=c1/cc2oc3cc(Nc4ccccc4)c4ccccc4c3nc-2cc1C
15 µM (≈ 8.19 µg/mL)	CC/N=c1/cc2oc3cc(NCCNC(=O)C(NC(=O)OC(C)(C)C)C(C)C)c4ccccc4c3nc-2cc1C (stereo unspecified)
> 120 µM	CC/N=c1/cc2oc3cc(NCCCOC(=O)C(NC(=O)OC(C)(C)C)C(C)C)c4ccccc4c3nc-2cc1C (stereo unspecified)
30 µM (≈ 10.6 µg/mL)	CC/N=c1/cc2oc3cc(N)c4cc5ccccc5cc4c3nc-2cc1C
30 µM (≈ 10.8 µg/mL)	CC/N=c1/cc2oc3cc(NCCCN)c4ccccc4c3nc-2cc1C
60 µM (≈ 21.7 µg/mL)	CC/N=c1/cc2oc3cc(NCCCO)c4ccccc4c3nc-2cc1C
15 µM	CC[N+](CC)=c1ccc2nc3c(cc(NCCC(=O)OC)c4ccccc43)oc-2c1

MIC	Compound
15 µM (≈ 8.2 µg/mL)	CC/N=c1/cc2oc3cc(NCCOC(=O)C(NC(=O)OC(C)(C)C)C(C)C)c4ccccc4c3nc-2cc1C (stereo unspecified)
15 µM (≈ 5.84 µg/mL)	CC/N=c1/cc2oc3cc(NCCC(=O)OC)c4ccccc4c3nc-2cc1C
120 µM	CC[N+](CC)=c1ccc2nc3c(cc(NCCC(=O)O)c4ccccc43)oc-2c1
> 120 µM	C[N+](C)=c1ccc2nc3c(cc(NCCC(=O)O)c4ccccc43)oc-2c1
120 µM (≈ 46.7 µg/mL)	CC/N=c1/cc2oc3cc(NCCCC(=O)O)c4ccccc4c3nc-2cc1C
30 µM (≈ 13.8 µg/mL)	CC/N=c1/cc2oc3cc(NCCC(=O)NC(C)C(=O)OC)c4ccccc4c3nc-2cc1C (stereo unspecified)
15 µM	CCOC(=O)CCNc1cc2oc3cc(=[N+](C)C)ccc-3nc2c2ccccc12
60 µM (≈ 30.2 µg/mL)	CC/N=c1/cc2oc3cc(NCCCC(=O)NC(C(=O)OC)C(C)C)c4ccccc4c3nc-2cc1C (stereo unspecified)
> 120 µM	C[N+](C)=c1ccc2nc3c(cc(Nc4ccccc4)c4ccccc43)oc-2c1
120 µM	C[N+](C)=c1ccc2nc3c(cc(NCCCO)c4ccccc43)oc-2c1
30 µM (≈ 14.7 µg/mL)	CC/N=c1/cc2oc3cc(NCCC(=O)NC(C(=O)OC)C(C)C)c4ccccc4c3nc-2cc1C (stereo unspecified)
120 µM (≈ 63.9 µg/mL)	CC/N=c1/cc2oc3cc(NCCC(=O)NC(CCC(=O)OC)C(=O)OC)c4ccccc4c3nc-2cc1C (stereo unspecified)
15 µM (≈ 4.55 µg/mL)	CC/N=c1/cc2oc3cc(N)c4ccccc4c3nc-2cc1C
15 µM (≈ 5.63 µg/mL)	CC/N=c1/cc2oc3cc(NCCC(=O)O)c4ccccc4c3nc-2cc1C
60 µM (≈ 24.6 µg/mL)	CC/N=c1/cc2oc3cc(NCCCN)c4cc5ccccc5cc4c3nc-2cc1C
120 µM (≈ 67.2 µg/mL)	CC/N=c1/cc2oc3cc(NCCC(=O)NCCCCC(NC(C)=O)C(=O)OC)c4ccccc4c3nc-2cc1C (stereo unspecified)
7.5 µM (≈ 3.13 µg/mL)	CC/N=c1/cc2oc3cc(NCCCC(=O)OCC)c4ccccc4c3nc-2cc1C
> 120 µM	COC(=O)CCNc1cc2oc3cc(=[N+](C)C)ccc-3nc2c2ccccc12
60 µM (≈ 30.2 µg/mL)	CC/N=c1/cc2oc3cc(NC(=O)C(NC(=O)OC(C)(C)C)C(C)C)c4ccccc4c3nc-2cc1C (stereo unspecified)
120 µM	CC[N+](CC)=c1ccc2nc3c(cc(NCCCO)c4ccccc43)oc-2c1

Test system: Saccharomyces cerevisiae
Test: Antifungal activity against Saccharomyces cerevisiae W303-1B at 0.5*10^4 initial cell density after 48 hrs by broth microdilution assay
Type: functional
Outline: (§1)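 Same yeast microdilution protocol (W303-1B, RPMI 1640/0.165 M MOPS pH 7.0 with required amino acids, 30 °C, DMSO stocks diluted into medium), but initial inoculum raised in 10-fold steps within 0.5 · 10³–0.5 · 10⁶ cells/mL. MIC taken visually after 48 h as lowest concentration with no detectable growth; triplicates, two independent experiments.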

MIC	Compound
7.5 µM (≈ 2.85 µg/mL)	CC/N=c1/cc2oc3cc(NCCCCl)c4ccccc4c3nc-2cc1C
7.5 µM (≈ 3.13 µg/mL)	CC/N=c1/cc2oc3cc(NCCCC(=O)OCC)c4ccccc4c3nc-2cc1C

Test system: Saccharomyces cerevisiae
Test: Antifungal activity against Saccharomyces cerevisiae W303-1B at 0.5*10^5 initial cell density after 48 hrs by broth microdilution assay
Type: functional
Outline: as §1

MIC	Compound
7.5 µM (≈ 2.85 µg/mL)	CC/N=c1/cc2oc3cc(NCCCCl)c4ccccc4c3nc-2cc1C
7.5 µM (≈ 3.13 µg/mL)	CC/N=c1/cc2oc3cc(NCCCC(=O)OCC)c4ccccc4c3nc-2cc1C

Test system: Saccharomyces cerevisiae
Test: Antifungal activity against Saccharomyces cerevisiae W303-1B at 0.5*10^6 initial cell density after 48 hrs by broth microdilution assay
Type: functional
Outline: as §1

MIC	Compound
15 µM (≈ 5.7 µg/mL)	CC/N=c1/cc2oc3cc(NCCCCl)c4ccccc4c3nc-2cc1C
30 µM (≈ 12.5 µg/mL)	CC/N=c1/cc2oc3cc(NCCCC(=O)OCC)c4ccccc4c3nc-2cc1C
